What was measured:
Trypanosoma cruzi [1] = assay: Antitrypanosomal activity against epimastigote stage of Trypanosoma cruzi Y after 96 hrs by hemocytometry; assay type: functional, organism-based
Outline: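 Log-phase parasites (promastigotes 3-day, Warren's medium + 10% FBS, 25°C; epimastigotes 4-day, LIT + 10% FBS, 28°C) seeded at 1 × 10^6 cells/mL with compound (0.1-100 µM; DMSO ≤1%). Promastigotes read at 72 h, epimastigotes at 96 h, by hemocytometer counting. IC50 by nonlinear regression.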

Leishmania amazonensis = assay: Antileishmanial activity against promastigote stage of Leishmania amazonensis WHOM/BR/75/JOSEFA after 72 hrs by hemocytometry; assay type: functional, organism-based
[2] = Selectivity ratio of CC50 to IC50 for promastigote stage of Leishmania amazonensis WHOM/BR/75/JOSEFA; design: reference not given here
[3] = Selectivity ratio of CC50 for mouse J774A1 cells to IC50 for promastigote stage of Leishmania amazonensis WHOM/BR/75/JOSEFA; assay type: ADME, cell-based, J774.A1; conditions: read-out: Ratio CC50/IC50
Trypanosoma cruzi [4] = assay: Antitrypanosomal activity against trypomastigote stage of Trypanosoma cruzi Y infected in monkey LLC-MK2 cells after 96 hrs by Pizzi-Brener method; assay type: functional, organism-based
[5] = Selectivity ratio of CC50 for monkey LLC-MK2 cells to IC50 for epimastigote stage of epimastigote stage of Trypanosoma cruzi Y; assay type: ADME, cell-based; conditions: read-out: Ratio CC50/IC50
[6] = Selectivity ratio of CC50 for monkey LLC-MK2 cells to IC50 for epimastigote stage of epimastigote stage of Trypanosoma cruzi Y

Compound | IC50 (Trypanosoma cruzi [1]) [µM] | IC50 (Leishmania amazonensis) [µM] | selectivity ratio [2] | selectivity ratio [3] | EC50 (Trypanosoma cruzi [4]) [µM] | selectivity ratio [5] | selectivity ratio [6]
Cc1ccc(-c2nc3ccccc3nc2-c2ccccc2)cc1 | 35.7 | 8.9 | – | – | – | – | –
COc1ccc(-c2nc3ccccc3nc2-c2ccccc2)cc1 | 21.5 | 12.8 | – | – | – | – | –
c1ccc(-c2nc3ccccc3nc2-c2ccccc2)cc1 | > 100 | 21.1 | – | – | – | – | –
CSC(=C[N+](=O)[O-])SC | 10.8 | 29.6 | 6 | 6 | > 50 | 18.3 | 18.3
COc1cccc(N/C(=C\[N+](=O)[O-])SC)c1 | 32 | 27.9 | – | – | – | – | –
CS/C(=C/[N+](=O)[O-])Nc1ccccc1 | 11.4 | 24.1 | – | – | – | – | –
COc1ccc(N/C(=C\[N+](=O)[O-])SC)cc1 | 39 | 28.7 | – | – | – | – | –
CS/C(=C/[N+](=O)[O-])Nc1ccc2c(c1)OCCO2 | 61.9 | 42.3 | – | – | – | – | –
CS/C(=C/[N+](=O)[O-])Nc1ccc(O)cc1 | 67.3 | 41.5 | – | – | – | – | –
CS/C(=C/[N+](=O)[O-])Nc1ccc(Br)cc1 | 20.4 | 33 | – | – | – | – | –
CS/C(=C/[N+](=O)[O-])NC1CCCCC1 | 70.1 | 21.9 | – | – | – | – | –
CS/C(=C/[N+](=O)[O-])Nc1ccc(F)cc1 | 19.7 | 19.7 | – | – | – | – | –
CS/C(=C/[N+](=O)[O-])NCCCCO | > 100 | 73.6 | 11.1 | 11.1 | > 50 | – | –
CS/C(=C/[N+](=O)[O-])NCCCO | 90.1 | > 100 | – | – | > 50 | 9.6 | 9.6
CS/C(=C/[N+](=O)[O-])Nc1ccc(Cl)cc1 | 25.8 | 21.3 | 6.9 | 6.9 | > 50 | 7.3 | 7.3
COc1ccc2nc(Cl)c(SC)nc2c1 | 38.7 | 93.6 | 9.8 | 9.8 | > 50 | 19.3 | 19.3
CSc1nc2ccccc2nc1Cl | 52.9 | 74.1 | 13.5 | 13.5 | > 50 | 8.1 | 8.1
COc1ccc2nc(SC)c(Cl)nc2c1 | > 100 | > 100 | – | – | > 50 | – | –
CSc1nc2ccc(Br)cc2nc1Cl | 47.8 | 57.9 | 7.4 | 7.4 | > 50 | 9.2 | 9.2
CSc1nc2ccc(Cl)cc2nc1Cl | 39.4 | 45.3 | 22.1 | 22.1 | > 50 | 16.1 | 16.1
COc1ccc2nc(-c3ccccc3)c(SC)nc2c1 | > 100 | > 100 | – | – | – | – | –
CSc1nc2ccccc2nc1-c1ccccc1 | > 100 | > 100 | – | – | – | – | –
COc1ccc(-c2nc3cc(OC)ccc3nc2-c2ccccc2)cc1 | > 100 | 40.5 | – | – | – | – | –
Cc1ccc(-c2nc3cc(Cl)ccc3nc2-c2ccccc2)cc1 | 36 | 24.3 | – | – | – | – | –
c1ccc(-c2nc3ccccc3nc2-c2ccc(OCCN3CCOCC3)cc2)cc1 | 40.3 | 6.2 | 8.7 | 8.7 | > 50 | 4.6 | 4.6
COc1ccc(-c2nc3ccc(Cl)cc3nc2-c2ccccc2)cc1 | 43.8 | 31.5 | 9.5 | 9.5 | > 50 | 6.5 | 6.5

Compound | IC50 (Trypanosoma cruzi [1]) [µM] | IC50 (Leishmania amazonensis) [µM] | selectivity ratio [2] | selectivity ratio [3] | EC50 (Trypanosoma cruzi [4]) [µM] | selectivity ratio [5] | selectivity ratio [6]
Clc1ccc2nc(-c3ccccc3)c(-c3ccccc3)nc2c1 | 42.7 | 28.1 | 6.6 | 6.6 | > 50 | 6.1 | 6.1
Clc1cc2nc(-c3ccccc3)c(-c3ccccc3)nc2cc1Cl | 54 | 5.3 | 38.5 | 38.5 | > 50 | 8.7 | 8.7
Cc1ccc(-c2nc3cc(Cl)c(Cl)cc3nc2-c2ccccc2)cc1 | 83.4 | 22.2 | 3.2 | 3.2 | > 50 | 1.3 | 1.3
Oc1ccc(-c2nc3ccccc3nc2-c2ccc(OCCN3CCCCC3)cc2)cc1 | 39.2 | 5.7 | 8.2 | 8.2 | > 50 | 1 | 1
COc1ccc2nc(N(C)C)c(SC)nc2c1 | 83.6 | 42.8 | 5.9 | 5.9 | > 50 | 6.2 | 6.2
CCCCNc1nc2ccc(OC)cc2nc1SC | 86.7 | 35.2 | 2.1 | 2.1 | > 50 | 3.1 | 3.1
COc1ccc2nc(NCCO)c(SC)nc2c1 | > 100 | 82.9 | 5 | 5 | > 50 | – | –
CCCCNc1nc2ccccc2nc1SC | 93.1 | 75.9 | 1.9 | 1.9 | > 50 | 1.2 | 1.2
CSc1nc2ccccc2nc1NCCO | > 100 | 96.2 | 2.9 | 2.9 | > 50 | – | –
COc1ccc2nc(NC3CCCCC3)c(SC)nc2c1 | 30.5 | 29.8 | 1.2 | 1.2 | > 50 | 8.5 | 8.5
CCCCNc1nc2cc(OC)ccc2nc1SC | 69.2 | 30.2 | 3.5 | 3.5 | > 50 | 1.1 | 1.1
COc1ccc2nc(SC)c(NCCO)nc2c1 | > 100 | > 100 | – | – | > 50 | – | –
COc1ccc2nc(SC)c(NC3CCCCC3)nc2c1 | 41 | 21.5 | – | 2.4 | > 50 | 1.8 | –
COc1ccc2nc(SC)c(NCC(C)C)nc2c1 | 95.7 | 26.9 | 4.7 | 4.7 | > 50 | 0.7 | 0.7
COc1ccc2nc(SC)c(NCCC(C)C)nc2c1 | 79.6 | 27.1 | 3.3 | 3.3 | > 50 | 0.7 | 0.7
CCCCNc1nc2cc(Br)ccc2nc1SC | 41.8 | 25.2 | 5.1 | 5.1 | > 50 | 0.9 | 0.9
CSc1nc2ccc(Br)cc2nc1NCCO | > 100 | > 100 | – | – | > 50 | – | –
COc1ccc2nc(NCC(C)C)c(SC)nc2c1 | 69.9 | 27.6 | 6.7 | 6.7 | > 50 | 1 | 1
CCCCNc1nc2cc(Cl)ccc2nc1SC | 63.6 | 24.4 | 4.6 | 4.6 | > 50 | 1 | 1
CSc1nc2ccc(Cl)cc2nc1NC1CCCCC1 | 52.3 | > 100 | – | – | > 50 | 4.8 | 4.8
COc1ccc2nc(N(C)C)c(S(C)(=O)=O)nc2c1 | 25.2 | 35.9 | 4.5 | 4.5 | > 50 | 6.8 | 6.8
COc1ccc2nc(S(C)(=O)=O)c(NCCO)nc2c1 | 90.9 | 69.2 | 3.7 | 3.7 | > 50 | 2.6 | 2.6
CCCCNc1nc2cc(OC)ccc2nc1-c1ccccc1 | 66.8 | > 100 | – | – | > 50 | 12.5 | 12.5
COc1ccc2nc(-c3ccccc3)c(NCCO)nc2c1 | > 100 | 72.8 | 4.8 | 4.8 | > 50 | – | –
COc1ccc2nc(-c3ccccc3)c(NCCN3CCCCC3)nc2c1 | 47.6 | 50.3 | 0.9 | 0.9 | > 50 | 3.8 | 3.8

Source: ChEMBL document CHEMBL3396970, “Synthesis and biological evaluation of novel 2,3-disubstituted quinoxaline derivatives as antileishmanial and antitrypanosomal agents” (Eur J Med Chem, 2015)
